Tests used:
Canis familiaris [1] = assay: Cardiotoxicity in spontaneously respiring dog assessed as degree of increase in heart rate at 30 to 60 mg/kg, iv relative to control; assay type: toxicity, organism-based, Canis lupus familiaris; design: dose 30-60 mg/kg, route intravenous; conditions: in vivo
In short: (§1)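 Anesthetized, spontaneously respiring dogs. Heart rate was taken from a lead II EKG, and blood pressure from the right femoral artery by transducer. The increase in heart rate (beats/min) was scored on a graded scale with more than 4 dogs per dose, and its duration was recorded. Drugs were dissolved fresh in distilled water, diluted in physiological saline and kept on ice.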

Canis familiaris [2] = assay: Cardiotoxicity in spontaneously respiring dog assessed as degree of increase in heart rate at 2000 to 2700 mg/kg, it relative to control; assay type: toxicity, organism-based, Canis lupus familiaris; design: dose 2000-2700 mg/kg, route endotracheal; conditions: in vivo, inhaled_or_intranasal; in short: as §1
Canis familiaris [3] = assay: Cardiotoxicity in spontaneously respiring dog assessed as time of increase in heart rate at 2000 to 2700 mg/kg, it relative to control; assay type: toxicity, organism-based, Canis lupus familiaris; design: dose 2000-2700 mg/kg, route endotracheal; conditions: in vivo, inhaled_or_intranasal; in short: as §1
Canis familiaris [4] = assay: Bronchodilator activity in dog assessed as time of inhibition of carbachol or histamine-induced bronchoconstriction at 30 to 60 mg/kg, iv relative to control; assay type: functional, Canis lupus familiaris; conditions: dose mg/kg 30-60
In short: (§2)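 Dog airway model: anesthetized, cannulated via a nonbreathing valve, with airway pressure changes recorded after iv carbachol (2–4 μg/kg) or histamine diphosphate (20–50 μg/kg) challenge, each agonist in different animals. Compounds were given iv, intraduodenally or intratracheally from fresh aqueous stocks diluted in saline. Duration (h) of inhibition of induced bronchoconstriction was followed, and the two agonist datasets were pooled.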

Canis familiaris [5] = assay: Bronchodilator activity in dog assessed as time of inhibition of carbachol or histamine-induced bronchoconstriction at 2000 to 2700 mg/kg, it relative to control; assay type: functional, Canis lupus familiaris; conditions: dose mg/kg 2000-2700; route endotracheal; in short: as §2
Canis familiaris [6] = assay: Bronchodilator activity in dog assessed as degree of inhibition of carbachol or histamine-induced bronchoconstriction at 30 to 60 mg/kg, iv relative to control; assay type: functional, Canis lupus familiaris; conditions: dose mg/kg 30-60
In short: (§3)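 Anesthetized dogs, trachea cannulated with a nonbreathing valve. Bronchoconstriction induced by iv carbachol (2–4 μg/kg) or histamine diphosphate (20–50 μg/kg) in separate animals, and airway pressure recorded by transducer. Drug stocks were made fresh in distilled water, diluted in saline and kept on ice. Read-out was percent inhibition of control constriction, averaged over at least three dogs per dose at the higher dose. Carbachol and histamine data were combined.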

Canis familiaris [7] = assay: Bronchodilator activity in dog assessed as degree of inhibition of carbachol or histamine-induced bronchoconstriction at 2000 to 2700 mg/kg, it relative to control; assay type: functional, Canis lupus familiaris; conditions: dose mg/kg 2000-2700; route endotracheal; in short: as §3
Canis familiaris [8] = assay: Bronchodilator activity in dog assessed as time of inhibition of carbachol or histamine-induced bronchoconstriction at 300 to 1200 mg/kg, it relative to control; assay type: functional, Canis lupus familiaris; conditions: dose mg/kg 300-1200; route endotracheal; in short: as §2
Canis familiaris [9] = assay: Bronchodilator activity in dog assessed as time of inhibition of carbachol or histamine-induced bronchoconstriction at 140 to 280 mg/kg, iv relative to control; assay type: functional, Canis lupus familiaris; conditions: dose mg/kg 140-280; in short: as §2
Canis familiaris [10] = assay: Bronchodilator activity in dog assessed as time of inhibition of carbachol or histamine-induced bronchoconstriction at 140 mg/kg, id relative to control; assay type: functional, Canis lupus familiaris; conditions: route intraduodenal; in short: as §2
Canis familiaris [11] = assay: Bronchodilator activity in dog assessed as degree of inhibition of carbachol or histamine-induced bronchoconstriction at 300 to 1200 mg/kg, it relative to control; assay type: functional, Canis lupus familiaris; conditions: dose mg/kg 300-1200; route endotracheal; in short: as §3
Canis familiaris [12] = assay: Bronchodilator activity in dog assessed as degree of inhibition of carbachol or histamine-induced bronchoconstriction at 140 to 280 mg/kg, iv relative to control; assay type: functional, Canis lupus familiaris; conditions: dose mg/kg 140-280; in short: as §3
Canis familiaris [13] = assay: Bronchodilator activity in dog assessed as degree of inhibition of carbachol or histamine-induced bronchoconstriction at 140 mg/kg, id relative to control; assay type: functional; conditions: Canis lupus familiaris, route intraduodenal; in short: as §3
Canis familiaris [14] = assay: Cardiotoxicity in spontaneously respiring dog assessed as degree of increase in heart rate at 35 to 140 mg/kg, iv relative to control; assay type: toxicity, organism-based, Canis lupus familiaris; design: dose 35-140 mg/kg, route intravenous; conditions: in vivo; in short: as §1
Canis familiaris [15] = assay: Cardiotoxicity in spontaneously respiring dog assessed as degree of increase in heart rate at 70 to 280 mg/kg, id relative to control; assay type: toxicity, organism-based, Canis lupus familiaris; design: dose 70-280 mg/kg, route intraduodenal; conditions: in vivo, other; in short: as §1
Canis familiaris [16] = assay: Cardiotoxicity in spontaneously respiring dog assessed as time of increase in heart rate at 35 to 140 mg/kg, iv relative to control; assay type: toxicity, organism-based, Canis lupus familiaris; design: dose 35-140 mg/kg, route intravenous; conditions: in vivo; in short: as §1
Canis familiaris [17] = assay: Cardiotoxicity in spontaneously respiring dog assessed as time of increase in heart rate at 70 to 280 mg/kg, id relative to control; assay type: toxicity, organism-based, Canis lupus familiaris; design: dose 70-280 mg/kg, route intraduodenal; conditions: in vivo, other
In short: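 Anesthetized, spontaneously respiring dogs. Heart rate monitored by lead II EKG, with blood pressure taken from the right femoral artery by pressure transducer and recorded on a polygraph. Drug stocks made fresh in distilled water, diluted in physiological saline and kept on ice. Dosing was iv, id or it as listed. The duration of the heart-rate increase was recorded in h, with more than 4 dogs per dose.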

Canis familiaris [18] = assay: Bronchodilator activity in dog assessed as time of inhibition of carbachol or histamine-induced bronchoconstriction at 35 to 140 mg/kg, iv relative to control; assay type: functional, Canis lupus familiaris; conditions: dose mg/kg 35-140; in short: as §2
Canis familiaris [19] = assay: Bronchodilator activity in dog assessed as time of inhibition of carbachol or histamine-induced bronchoconstriction at 70 to 280 mg/kg, id relative to control; assay type: functional, Canis lupus familiaris; conditions: dose mg/kg 70-280; route intraduodenal
In short: (§4)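 Anesthetized dogs with an airway cannula and a nonbreathing valve. Bronchoconstriction was induced by iv carbachol (2–4 μg/kg) or histamine diphosphate (20–50 μg/kg) and read as change in airway pressure by transducer. Each compound was tested against both agonists in different dogs, and the results were combined and averaged. Effect is % inhibition of control constriction, with at least three dogs per dose. Drugs were dissolved fresh in distilled water, diluted in saline and kept on ice.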

Canis familiaris [20] = assay: Bronchodilator activity in dog assessed as time of inhibition of carbachol or histamine-induced bronchoconstriction at 540 to 1080 mg/kg, it relative to control; assay type: functional, Canis lupus familiaris; conditions: dose mg/kg 540-1080; route endotracheal; in short: as §4
Canis familiaris [21] = assay: Bronchodilator activity in dog assessed as degree of inhibition of carbachol or histamine-induced bronchoconstriction at 35 to 140 mg/kg, iv relative to control; assay type: functional, Canis lupus familiaris; conditions: dose mg/kg 35-140; in short: as §3
Canis familiaris [22] = assay: Bronchodilator activity in dog assessed as degree of inhibition of carbachol or histamine-induced bronchoconstriction at 70 to 280 mg/kg, id relative to control; assay type: functional, Canis lupus familiaris; conditions: dose mg/kg 70-280; route intraduodenal; in short: as §3
Canis familiaris [23] = assay: Bronchodilator activity in dog assessed as degree of inhibition of carbachol or histamine-induced bronchoconstriction at 540 to 1080 mg/kg, it relative to control; assay type: functional, Canis lupus familiaris; conditions: dose mg/kg 540-1080; route endotracheal; in short: as §3
Canis familiaris [24] = assay: Cardiotoxicity in spontaneously respiring dog assessed as time of increase in heart rate at 540 to 1080 mg/kg, it relative to control; conditions: in vivo
Canis familiaris [25] = assay: Cardiotoxicity in spontaneously respiring dog assessed as degree of increase in heart rate at 540 to 1080 mg/kg, intratracheal relative to control; conditions: in vivo
Canis familiaris [26] = assay: Bronchodilator activity in dog assessed as time of inhibition of carbachol or histamine-induced bronchoconstriction at 590 to 1180 mg/kg, it relative to control; conditions: dose mg/kg 590-1180; route endotracheal
Canis familiaris [27] = assay: Bronchodilator activity in dog assessed as degree of inhibition of carbachol or histamine-induced bronchoconstriction at 590 to 1180 mg/kg, it relative to control; conditions: dose mg/kg 590-1180; route endotracheal
Canis familiaris [28] = assay: Cardiotoxicity in spontaneously respiring dog assessed as degree of increase in heart rate at 25 to 100 mg/kg, iv relative to control; assay type: toxicity, organism-based, Canis lupus familiaris; design: dose 25-100 mg/kg, route intravenous; conditions: in vivo; in short: as §1
Canis familiaris [29] = assay: Cardiotoxicity in spontaneously respiring dog assessed as time of increase in heart rate at 25 to 100 mg/kg, iv relative to control; assay type: toxicity, organism-based, Canis lupus familiaris; design: dose 25-100 mg/kg, route intravenous; conditions: in vivo; in short: as §1
Canis familiaris [30] = assay: Bronchodilator activity in dog assessed as time of inhibition of carbachol or histamine-induced bronchoconstriction at 50 to 100 mg/kg, id relative to control; assay type: functional, Canis lupus familiaris; conditions: dose mg/kg 50-100; route intraduodenal; in short: as §4
Canis familiaris [31] = assay: Bronchodilator activity in dog assessed as time of inhibition of carbachol or histamine-induced bronchoconstriction at 25 to 100 mg/kg, iv relative to control; assay type: functional, Canis lupus familiaris; conditions: dose mg/kg 25-100; in short: as §2
Canis familiaris [32] = assay: Bronchodilator activity in dog assessed as degree of inhibition of carbachol or histamine-induced bronchoconstriction at 50 to 100 mg/kg, id relative to control; assay type: functional, Canis lupus familiaris; conditions: dose mg/kg 50-100; route intraduodenal; in short: as §3
Canis familiaris [33] = assay: Bronchodilator activity in dog assessed as degree of inhibition of carbachol or histamine-induced bronchoconstriction at 25 to 100 mg/kg, iv relative to control; assay type: functional, Canis lupus familiaris; conditions: dose mg/kg 25-100; in short: as §3

CC(C)(C)NC[C@H](O)c1ccc(OC(=O)c2ccccc2)c(OC(=O)c2ccccc2)c1.Cl
Activity (Canis familiaris [1]): 40% | Activity (Canis familiaris [2]): 20% | Time (Canis familiaris [3]): 1 h | Time (Canis familiaris [4]): <4 h | Time (Canis familiaris [5]): 4 h | inhibition (INH) (Canis familiaris [6]): 45% | inhibition (INH) (Canis familiaris [7]): >70%

CS(=O)(=O)O.Cc1cccc(C(=O)Oc2ccc([C@@H](O)CNC(C)(C)C)cc2OC(=O)c2cccc(C)c2)c1
Time (Canis familiaris [8]): <4 h | Time (Canis familiaris [9]): >3 h | Time (Canis familiaris [10]): 2 h | inhibition (INH) (Canis familiaris [11]): 45% | inhibition (INH) (Canis familiaris [12]): >70% | inhibition in vivo at 140 mg/kg (Canis familiaris [13]): 45%

CS(=O)(=O)O.Cc1ccc(C(=O)Oc2ccc([C@@H](O)CNC(C)(C)C)cc2OC(=O)c2ccc(C)cc2)cc1
Activity (Canis familiaris [14]): 20% | Activity (Canis familiaris [15]): 20% | Time (Canis familiaris [16]): 2 h | Time (Canis familiaris [17]): 2 h | Time (Canis familiaris [18]): >5 h | Time (Canis familiaris [19]): >5 h | Time (Canis familiaris [20]): >5 h | inhibition (INH) (Canis familiaris [21]): >70% | inhibition (INH) (Canis familiaris [22]): >70% | inhibition (INH) (Canis familiaris [23]): 45% | Time (Canis familiaris [24]): < 1 h | Activity (Canis familiaris [25]): 5%

CS(=O)(=O)O.Cc1cc(C)cc(C(=O)Oc2ccc([C@@H](O)CNC(C)(C)C)cc2OC(=O)c2cc(C)cc(C)c2)c1
Time (Canis familiaris [26]): <3 h | inhibition (INH) (Canis familiaris [27]): 20%

COc1ccc(C(=O)Oc2ccc([C@@H](O)CNC(C)(C)C)cc2OC(=O)c2ccc(OC)cc2)cc1.Cl
Activity (Canis familiaris [28]): 20% | Time (Canis familiaris [29]): < 2 h | Time (Canis familiaris [30]): <3 h | Time (Canis familiaris [31]): 1 h | inhibition (INH) (Canis familiaris [32]): 20% | inhibition (INH) (Canis familiaris [33]): 20%
